This is a sample that favours compounds with a hit; in the whole collection about 2.4% have one here.
HMGR II inh = inhibitors of E. faecalis class II HMGR, primary screen, biochemical, Enterococcus faecalis; HMG-CoA reductase (Enterococcus faecalis, mvaE); purified E. faecalis HMGR, NADPH absorbance 340 nm kinetic; inhibition, % at 10 µM; hit rate 0.41% among 190,000;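 active = inhibition above a set limit, the median over all tested compounds plus 3 SD, cut at about 9.5% in these data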;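 note: enzyme runs in reverse so mevalonate oxidation gives rising NADPH absorbance; 0% = complete reaction with DMSO and 100% = background rate lacking mevalonate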
EP2 antag = human EP2 receptor antagonists, primary screen, TR-FRET cAMP, C6 glioma cells; Prostaglandin E2 receptor EP2 subtype (Homo sapiens), P43116; C6 glioma cells expressing human EP2; cells stimulated with saturating PGE2; inhibition, % at 25 µM; hit rate 0.52% among 260,000;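 active = percent inhibition above 40 after rounding to a whole number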;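 note: rat C6 glioma host cells with rolipram phosphodiesterase inhibitor present; the protocol text gives 20 µM as final concentration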
Target sequence (P43116 whole entry, looked up): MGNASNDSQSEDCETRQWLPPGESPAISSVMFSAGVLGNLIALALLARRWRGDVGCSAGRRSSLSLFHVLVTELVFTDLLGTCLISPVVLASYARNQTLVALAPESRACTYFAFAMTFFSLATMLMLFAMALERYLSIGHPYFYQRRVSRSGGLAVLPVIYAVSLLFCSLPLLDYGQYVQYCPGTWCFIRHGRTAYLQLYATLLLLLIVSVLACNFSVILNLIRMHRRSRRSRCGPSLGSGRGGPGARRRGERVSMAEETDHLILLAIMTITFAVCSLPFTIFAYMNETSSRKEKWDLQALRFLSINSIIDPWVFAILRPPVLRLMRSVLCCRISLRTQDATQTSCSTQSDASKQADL
Tb hexokinase = Trypanosoma brucei hexokinase 1 inhibitors, primary screen, biochemical, G6PDH-coupled NADH absorbance, MLSCN library; hexokinase 1 [Trypanosoma brucei]; recombinant TbHK1, G6PDH-coupled NADH A340; inhibition, % at 10 µM; hit rate 0.11% among 220,000;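 active = inhibition of 50% or more in the single-dose primary screen; inactive = inhibition below 50%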
EP2 modulator = EP2 receptor modulators, cAMP readout, primary screen, cell-based, HTRF cAMP, PGE2 stimulation; Prostaglandin E2 receptor EP2 subtype (Homo sapiens), P43116; EP2-expressing cells, cAMP HTRF FRET, PGE2 co-stimulation; induction, % at 25 µM; hit rate 0.83% among 260,000; AID 940, 2007;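 active = compounds whose cAMP rise, as percent of the full-agonist control response, exceeds 60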;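 note: rat C6 glioma line stably carrying human EP2 under a CMV promoter; the protocol text gives 20 µM as final concentration; 100% = response of wells given 1 µM PGE2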
MT stabilize HCS = microtubule stabilizers in HeLa cells, primary screen, imaging, high-content imaging; HeLa tubulin immunostaining HCS, 24 h; share of cells brighter than vehicle mean+2SD; % tubulin-high responders, % at 10 µM; hit rate 0.83% among 200,000; AID 2205, 2009;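 active = plate Z-score above 3 for both tubulin-high and condensed-nucleus cell shares, with cell loss under 80%, at 10 µM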;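 note: anti alpha tubulin signal scored within the nucleus-defined area of each cell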
b-catenin transl = modulators of beta-catenin nuclear translocation, primary screen, imaging, HeLa cells, immunofluorescence, high-content | nuclear translocation activity, % at 5 µM | hit rate 0.3% among 190,000;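 active = nuclear translocation activity above 50% at 5 µM, with a well cell count of 50 or more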;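 note: per-cell ratio of nuclear to cytoplasmic median beta-catenin stain intensity; plate controls were DMSO negative control for no effect and GSK-3 inhibitor IX positive control for full effect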
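Technique: fluorescence imaging of beta-catenin antibody stain plus DAPI / Material: human HeLa cell line / Incubation: compound treatment 24 h, 37°C, 5% CO2 / Read-out basis: % activation of per-cell nuclear versus cytoplasmic median beta-catenin signal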
Numbers without * were called inactive; / = not tested or not shown; ! = a repeat was not active.

SMILES | HMGR II inh | EP2 antag | Tb hexokinase | EP2 modulator | MT stabilize HCS | b-catenin transl
CC(=O)C1=C(O)C(=O)N(CCNCCO)C1c1ccc(O)cc1 (stereo not given) | / | 5.9 | / | -25.5 | / | /
CCN(C(=O)C1CC1)c1nc(-c2cc(OC)ccc2OC)cs1 | / | 9.0 | / | 65.3* | / | /
Cc1ccc(-c2csc(-c3c[nH]c4ccccc34)n2)c(C)c1 | 5.3 | 6.5 | -0.5 | 36.4 | 37.1* | 1.9
CCSc1nccc(-c2nn(-c3ccc(C)cc3)ccc2=O)n1 | 1.7 | 9.4 | -20.2 | -4.2 | 49.7* | 133.2*
COc1ccc(Nc2nc(-c3c(C)nc4ncccn34)cs2)cc1 | 4.5 | 4.3 | -1.5 | -72.9 | 14.3* | 55.8*
CC(C)C(=O)c1cn(CC(=O)NCc2ccco2)c2ccccc12 | -1.6 | 9.5 | -2.1 | 1.6 | 3.7 | -3.9
Cc1cc(C)c(S(=O)(=O)ON2C(=O)c3ccccc3C2=O)cc1C | -0.5 | 10.9 | -0.6 | -13.9 | 2.3 | /
Cn1cnc([N+](=O)[O-])c1Sc1nc(N)nc2c1ncn2Cc1ccccc1 | / | 53.2* | / | 7.3 | / | /
Cc1cc(NC(=O)c2cc(S(=O)(=O)NC3CCCCC3)ccc2C)no1 | / | 8.9 | / | -36.8 | / | /
Cc1cc(CN2CCCCC2)c(O)c(CN2CCCCC2)c1 | / | 58.7* | / | 30.9 | / | /
CC(=O)Nc1ccc(S(=O)(=O)N2CCN(c3cccc(C)c3C)CC2)cc1 | 2.1 | 11.1 | -3.3 | -61.4 | 13.6* | 5.0
Cc1cccc2[nH]c3c(N4CCN(C(=O)c5ccco5)CC4)ncnc3c12 | -2.9 | 9.2 | -20.5 | -24.5 | 3.0 | -0.6
NC(=O)C(F)(F)C12OC3C4C5CC(C6C5C3C61)C42 (stereo not given) | -3.0 | 106.1* | 0.3 | 3.2 | 6.1 | -1.2
c1ccc2c(c1)nc(N1CCCCCC1)c1ccccc12 | / | 6.7 | -16.2 | 63.1* | / | -0.1
O=c1[nH]c2cc3c(cc2cc1CN(CCO)S(=O)(=O)c1ccc2c(c1)OCCO2)OCO3 | / | 8.5 | / | -6.1 | / | /
N#CC1=C(N)SC(N)=C(C#N)C1c1cccc(Br)c1 | / | 19.0 | / | -46.8 | / | /
Cc1cc(C(=O)NCCCN(C)C)c2ccccc2n1 | -10.8 | 5.3 | 0.8 | 2.6 | 2.5 | -3.6
Cc1ccc(S(=O)(=O)Oc2cc(S(=O)(=O)O)cc3cc(S(=O)(=O)O)cc(N)c23)cc1 | / | 60.8* | / | 31.8 | / | /
CC(C)(C)c1nc(CN2CCCCC2)cc(CN2CCCCC2)c1O | -4.6 | 14.8 | 12.4 | -1.4 | 6.0 | -4.5
COc1ccc2cc(C#N)c(SCC(=O)OC(C)C)nc2c1 | / | 14.9 | / | 84.1* | / | /
Nc1nc(-c2ccccc2)cc(N2CCCCC2)n1 | 2.9 | 12.4 | -8.9 | -16.6 | 13.9* | 56.0*
CC(=O)c1cc(C#N)c(SCCC(C)C)nc1C | -1.4 | 5.3 | 2.4 | 61.5* | 3.5 | -0.4
O=C(COC(=O)c1ccc(NS(=O)(=O)c2cccs2)cc1O)NCc1ccccc1 | -3.0 | 2.1 | -6.6 | 0.8 | 23.5* | 76.3*
COCCCn1c(SCC(=O)Nc2ccc(Cl)cc2)nnc1-c1ccoc1C | / | 8.1 | / | 21.1 | / | /
CCOC(=O)C(C)Oc1cccc2c(=O)n(CC(=O)NCc3ccco3)ccc12 (stereo not given) | 4.9 | 8.5 | -10.7 | 9.9 | 10.1 | 72.7*
SMILES | HMGR II inh | EP2 antag | Tb hexokinase | EP2 modulator | MT stabilize HCS | b-catenin transl
CC(C)C(=O)Nc1ccc(N2CCN(C(=O)C(C)C)CC2)c(Cl)c1 | / | 9.5 | / | -8.8 | / | /
CC(NC(=O)c1ccc(-n2cnnc2)cc1Cl)c1ccc2c(c1)CCC2 (stereo not given) | / | 15.3 | / | -9.1 | / | /
Cc1ncc(-c2ccncc2)c(C2CCCN(C(=O)c3cccc4nccnc34)C2)n1 (stereo not given) | / | / | / | 3.1 | / | /
Nc1nc(-c2cc(-c3cccc4ccccc34)nc(N)n2)cc(-c2cccc3ccccc23)n1 | / | 57.2* | / | -9.9 | / | /
Cc1ccccc1CN1C(=O)CSc2ccc(C(=O)N3CCOCC3)cc21 | -8.3 | 9.3 | -2.1 | 9.5 | 37.8* | /
COc1cccc(-n2cc(CNCc3c(C(=O)N(C)C)nc4ccc(Cl)cn34)cn2)c1 | 1.4 | 5.8 | -4.4 | -12.2 | 3.7 | 0.4
O=C(CSc1nnc(-c2c[nH]c3ccccc23)o1)c1ccc(F)cc1 | / | 10.6 | / | -64.2 | / | /
CC1CCN(C(=O)CN2C(=O)CN(C)C(=O)c3ccccc32)CC1 | / | 14.8 | / | -7.9 | / | /
[O-][n+]1cccc2c(Br)cc(Br)c(O)c21 | 9.9* | 7.2 | 3.8 | 8.0 | 2.0 | 0.4
O=C(Nc1ccc(N2CCCCCC2)cc1)c1ccccc1Cl | -9.3 | 10.1 | -4.6 | -66.2 | 11.4* | 32.2
CCn1c(=C(C(C)=O)C(C)=O)s/c(=C/C=C2\Sc3ccc(-c4ccccc4)cc3N2C)c1=O | / | 9.7 | / | -6.8 | / | /
N=C(N)c1ccc(N=Nc2c(O)ccc3c2[nH]c2ccccc23)cc1 | / | 50.6* | / | -23.1 | / | /
O=C1NC2(CCN(C(=O)C3CC(=O)N(C4CCCCC4)C3)CC2)Oc2ccccc21 (stereo not given) | / | / | / | -71.8 | / | /
COc1ccc2nc3oc(C(=O)N4CCN(c5cccc(C(F)(F)F)c5)CC4)cc3cc2c1 | -0.3 | 16.4 | -11.8 | -31.6 | 12.8* | 19.2
Clc1ccc2[nH]c3c(N4CCC5(CC4)OCCO5)ncnc3c2c1 | -6.4 | 45.7* | -6.6 | -60.5 | 9.6 | 5.9
O=C(O)CCCCCN1C(=O)/C(=C\c2cn(-c3ccccc3)nc2-c2cccs2)SC1=S | / | 3.8 | 33.4 | 52.8 | / | -0.6
CCOC(=O)c1cccc(NC(=O)CSc2nnc3c(C)cc4cc5c(cc4n23)OCO5)c1 | / | 48.1* | / | 2.8 | / | /
COc1cccc(-c2cc(C(F)(F)F)n3ncc(C(=O)Nc4sc5c(c4C#N)CCCC5)c3n2)c1 | / | 8.2 | / | -22.1 | / | /
Cc1cc(C(C)(C)C)oc1C(=O)N(CC(=O)NC1CCCC1)c1c(C)cccc1C | 4.8 | 11.2 | 6.6 | 64.0* | 1.3 | 0.3
CCOC(=O)c1[nH]c2c(c1C)C(=O)CC(c1ccc(OCC)c(OC)c1)C2 (stereo not given) | -1.3 | 13.0 | -10.0 | 10.4 | 1.8 | -1.0
CC(C)O/C(=N\S(=O)(=O)c1ccc(Cl)cc1)c1ccccc1 | 0.1 | 6.0 | 0.0 | 38.9 | 1.9 | 0.1
COc1ccc(-c2c(C)nn3c(N4CCC(O)CC4)c4c(nc23)CCCC4)cc1 | / | / | / | 19.8 | / | /
CSc1ccccc1NC(=O)c1ccccn1 | -4.9 | 3.7 | -1.7 | 14.8 | 3.8 | 0.6
Cc1ccccc1OCCn1c(=O)oc2ccccc21 | -1.4 | 12.7 | 3.8 | 38.2 | 2.7 | -0.2
CCC(=O)Nc1sc(C(=O)Nc2cccc(C)c2)c(C)c1C(=O)OC | / | 6.7 | / | -3.2 | / | /
COc1ccc2[nH]c(=O)c(CN(CC3CCCO3)C(=O)Nc3ccc(F)cc3)cc2c1 (stereo not given) | -0.1 | 41.0* | -23.3 | -45.0 | 3.2 | /

From PubChem BioAssay
